Measured values reported in ChEMBL document CHEMBL4513216, “Probing the Open Global Health Chemical Diversity Library for Multistage-Active Starting Points for Next-Generation Antimalarials” (ACS Infect Dis, 2020).

Experiment: Toxicity liver stage against HepG2, at 10uM
Type: cell-based
Design: test concentration 10 uM, cell line HepG2-A16-CD81EGFP
Settings: human, HepG2-A16-CD81EGFP cells; read-out: INHIBITION
In short: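 Uninfected HepG2-A16-CD81EGFP cells, 3 × 10^3 per well, 1536-well, plated on prespotted compound at 10 μM final, parasite-free screening media added to match infected plates; puromycin 10 μM positive, DMSO 0.5% negative; run in parallel with 48 h PbLuc assay at 37 °C, 5% CO2; viability by CellTiter-Glo luminescence, normalized to controls.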

Going from `c1cncc(-c2nc(C3CC3)ncc2-c2ccnc(N3CCCC3)n2)c1` to `COCC(=O)N(C)Cc1nc(N2CCCC2)ncc1-c1ccncc1`, the cytotoxicity at 10 µM rises from -2.5% to 12.3%.

Compared with `CC(C)CC(=O)N1CC(=O)c2sc(Nc3ccc(F)cc3)nc2C1`, `CCc1ncc2c(n1)CN(C(=O)CC(C)NC(C)=O)C2` (stereo not given) is higher in cytotoxicity at 10 µM: -2.28% for the first, 3.6% for the second.

Compared with `Cc1nc2sccn2c1C(=O)N1CCc2c(nc(N(C)C)[nH]c2=O)C1`, `CCOC(=O)N1CCN(c2nc(NCCCO)c3ccccc3n2)CC1` is lower in cytotoxicity at 10 µM: 5.06% for the first, -9.21% for the second.

First: CSc1nnc(CC2CCN(C(=O)CCc3cccnc3)CC2)n1C
Second: O=C(c1cnco1)N1CCCC(Cc2cccc3ncccc23)C1 (stereo not given)
The cytotoxicity at 10 µM of the first is lower: -43.5% for the first, 2.16% for the second.

First: CC(Cn1cncn1)NCc1csc2c1CCCC2 (stereo not given)
Second: CC(C)Oc1ccccc1CNC(=O)N1CCC(n2cncn2)CC1
The cytotoxicity at 10 µM of the first is lower: -1.53% for the first, 2.38% for the second.

Compared with `CCC(Nc1nc(CCN)nc2ccccc12)c1cccs1` (stereo not given), `COCC(=O)N(Cc1cccc(C)c1)Cc1ccccc1OC` is lower in cytotoxicity at 10 µM: -3.09% for the first, -51.4% for the second.

Compared with `CCCc1cc(CN(C)C2CSCCSC2)n[nH]1`, `CN(C)[C@H]1CCCCN(C(=O)COCc2nc3cc(F)ccc3[nH]2)C1` is lower in cytotoxicity at 10 µM: 0.786% for the first, 0.185% for the second.

First: O=C(O)CCc1cc2n(n1)CCCN(C(=O)c1ccc(Cl)s1)C2
Second: O=C(O)C1(Cc2ccc(Cl)cc2)CCN(c2ncccc2F)CC1
The cytotoxicity at 10 µM of the first is lower: -6.06% for the first, -1.29% for the second.

First: COc1cc(CN2CCC3(CC2)[C@H](O)C[C@@H]3OCCO)ccc1F
Second: COCC1(CNC(=O)Nc2cc(F)ccc2OC)CCCC1
The cytotoxicity at 10 µM of the first is lower: -12.2% for the first, 5.17% for the second.

Going from `Cc1nccn1CCC1CCCCN1Cc1ccc2c(c1)OCCO2` (stereo not given) to `Cc1cccc(CN2CC[C@H]3[C@H]2CCN3Cc2cnn(C)c2)n1`, the cytotoxicity at 10 µM rises from -7.63% to 8.67%.

First: CCc1cc(-c2ccnc3c2ccn3C)nc(N2CCOCC2)n1
Second: Cc1nn(C)cc1-c1ccnc(N(C)Cc2ccoc2)n1
The cytotoxicity at 10 µM of the first is lower: -7.09% for the first, 23.8% for the second.

First: COc1ccccc1N1CCN(C(=O)CSCC2CC2)C(C)C1 (stereo not given)
Second: COC[C@@]12CCO[C@@H]1CCN(Cc1ccccc1OC)C2
The cytotoxicity at 10 µM of the first is higher: 4.06% for the first, -110% for the second.

Compared with `O=C(CCc1ccccn1)NC1CCCN(C2Cc3ccccc3C2)C1` (stereo not given), `O=C(CN1C[C@@H]2CC[C@H]1CN(Cc1ccccn1)C2)NCc1cccs1` is lower in cytotoxicity at 10 µM: 1.96% for the first, -24.2% for the second.

First: CNC(=O)[C@@H]1C[C@@H](NC(=O)Cc2nonc2C)CN1Cc1sccc1C
Second: CCn1cc2c(n1)CN(Cc1sccc1C)CC2COCC1CC1 (stereo not given)
The cytotoxicity at 10 µM of the first is higher: -4.42% for the first, -57.3% for the second.

Compared with `CCc1cc(NC2CCN(CC(N)=O)CC2)nc(N2CCCCC2)n1`, `COCCN1CCC(c2nc3ccc(N4CCCC4)cn3n2)CC1` is higher in cytotoxicity at 10 µM: -4.75% for the first, 11.8% for the second.

Going from `CN1CCN(c2cnn(Cc3ccc(S(C)(=O)=O)cc3)c(=O)c2)CC1` to `CN1CCN(c2ccc3ccc(C(=O)N4CCCO4)cn23)CC1`, the cytotoxicity at 10 µM rises from -10.4% to 13.4%.

Going from `COc1ccc(-c2n[nH]cc2CN(C)Cc2nccn2C)c(F)c1` to `COc1cccc(COCC(O)CN2CC(n3cccn3)C2)c1` (stereo not given), the cytotoxicity at 10 µM falls from -2.77% to -8.52%.

Compared with `O=C1CCCN1CCN1CC[C@@]2(O)CCN(c3ncccn3)C[C@H]2C1`, `COCC1(C(=O)N[C@H]2CN(c3ccnc(C)c3)C[C@@H]2C2CC2)CCC1` is lower in cytotoxicity at 10 µM: -2.61% for the first, -160% for the second.

First: COC(=O)c1cc(CN2CCN(c3nc(C)cnc3C)CC2)ccc1O
Second: CCCc1nnsc1C(=O)N1CCN(CC(C)O)CC1 (stereo not given)
The cytotoxicity at 10 µM of the first is higher: 0.171% for the first, -5.3% for the second.

First: CCC[C@@H]1CN(C(=O)c2cnc3ccccc3c2)C[C@H]1NS(C)(=O)=O
Second: CS(=O)(=O)NCCCN1CCCCC1c1cc2ccccc2[nH]1 (stereo not given)
The cytotoxicity at 10 µM of the first is lower: -11.1% for the first, -10.6% for the second.

First: CCn1cncc1CNc1ccc(-c2nc(CC(C)C)no2)cn1
Second: Cc1ccc(-c2nc(CN3CCCC3Cn3cc(C)cn3)no2)cc1 (stereo not given)
The cytotoxicity at 10 µM of the first is lower: -9.07% for the first, 4.07% for the second.

First: CN1CCCC(c2cccc(Cc3ccccc3Cl)n2)C1 (stereo not given)
Second: CCc1nc(C2CCCN2CCCS(=O)(=O)c2ccccc2)no1 (stereo not given)
The cytotoxicity at 10 µM of the first is higher: 1.03% for the first, -6.15% for the second.

Going from `CC1CN(C)CCN1C(=O)c1ccn(-c2cccc(F)c2)n1` (stereo not given) to `Cn1cc(N2C(=O)CC[C@@H]3[C@H]2CCN3C(=O)c2cscn2)cn1`, the cytotoxicity at 10 µM falls from -1.87% to -81.5%.

Compared with `Cc1nc(C)n(CC2CN(Cc3cc(C#N)ccc3F)CCO2)n1` (stereo not given), `O=C(c1ccncc1F)N1Cc2nc(CN3CCCCC3)oc2C1` is lower in cytotoxicity at 10 µM: -1.56% for the first, -105% for the second.

First: CC(NC(=O)NCc1cc[nH]n1)c1ccc2c(c1)CCC(=O)N2 (stereo not given)
Second: COCCN1CCc2cc(C(=O)NCC3CC3)c(NC(C)C)nc2CC1
The cytotoxicity at 10 µM of the first is lower: -9.37% for the first, 73.6% for the second.

Going from `CC1CCN(CCCNS(=O)(=O)c2cc(F)cc(F)c2)CC1` to `O=C(NC1CCC1)[C@H]1C[C@H]2CN(S(=O)(=O)c3ccccc3)C[C@@H]1O2`, the cytotoxicity at 10 µM falls from 11.3% to -9.02%.

Going from `CCOCC1CN(C(=O)c2cnoc2C)Cc2cn(C)nc21` (stereo not given) to `Fc1cccc(-c2nnn3c2COC(CNCc2ccsc2)C3)c1` (stereo not given), the cytotoxicity at 10 µM falls from 12.9% to -1.52%.

`N#Cc1cccc(N2CCCC3(CNCCO3)C2)n1` (stereo not given) showed a cytotoxicity at 10 µM of 13.7%.
